Structures can show the parent of a compound that is named as a salt.
Legend:
[1] = system: Citroff1; format: cell-based, HeLa; conditions: read-out: in situ Kd (Citroff1); n = 26
How it was run: (§1)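 HeLa cells (ATCC CCL-2) express the biosensor from a CMV promoter, untargeted (cytoplasmic/nuclear). Cells are imaged, permeabilized with digitonin, then titrated stepwise with citrate (0.1 to ∼20 mM) in the imaging buffer, allowing at least 250 s per step. The mean response versus citrate gives the in situ calibration curve, from 128 cells or 26 cells; s.e.m. is given.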

[2] = molecular target: CF98; format: binding; conditions: read-out: Kd (CF98)
[3] = system: Citron1; format: cell-based, HeLa; conditions: read-out: in situ Kd (Citron1); n = 128
How it was run: as §1

[4] = system: citrate concentration in INS-1 cells; assay: Citrate quantification with Citron1 in INS-1 cells treated with glucose or BTC; format: cell-based, rat
How it was run: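 INS-1 cells express the direct-response citrate biosensor in the cytosol or in mitochondria and are imaged in Krebs-Ringer buffer, with 20 mM glucose then 2 mM test compound, or test compound without glucose. Concentrations are read from in situ titration curves in digitonin-permeabilized cells (cytosol n = 62, mitochondria n = 34 cells). Each value is the average of triplicates; s.e.m. is given.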

[5] = system: citrate concentration in HeLa cells; assay: Imaging of glucose- or drug-induced citrate concentration changes in HeLa cells; format: cell-based
[6] = system: citrate concentration in INS-1 cells; conditions: stimulatory glucose; cited from earlier work

O=C(O)CC(O)(CC(=O)O)C(=O)O [citrate, citrate (2-hydroxypropane-1,2,3-tricarboxylate)]
Kd [1]: 0.13 mM | Kd [2]: ~9 mM | Kd [3]: 5.7 mM

O=C(O)c1cccc(C(=O)O)c1C(=O)O [BTC, 1,2,3-benzenetricarboxylate]
citrate concentration, following increase ([4]; 2 mM BTC after glucose addition): ~18 mM | citrate concentration, pronounced decrease after treatment ([4]; 2 mM BTC after glucose addition, from ∼25 mM): ~10 mM | citrate concentration after treatment ([4]; 2 mM BTC in the absence of glucose, from ∼3 mM): less than 2 mM

OC[C@H]1OC(O)[C@H](O)[C@@H](O)[C@@H]1O (stereo partly drawn) [glucose]
cytosolic citrate concentration change upon glucose addition ([5]; HeLa cells starved 0.5–1 h, 20 mM glucose): substantially increased | mitochondrial citrate change upon glucose addition ([5]; HeLa cells starved 0.5–1 h, mitochondria-localized Citron1): initial transient decrease followed by a slower increase | fold increase in the concentration of citrate [6]: ~8 fold | cytosolic and mitochondrial citrate concentration after treatment ([4]; 20 mM glucose, Krebs-Ringer buffer): ~25 mM

N#C/C(=C\c1cn(-c2ccccc2)c2ccccc12)C(=O)O [UK-5099, reference compound]
subsequent change of Citron1 fluorescence ([5]; HeLa mitochondria, 25 μM): sustained decrease | transient increase of Citron1 fluorescence ([5]; HeLa mitochondria, 25 μM, likely DMSO artifact per authors): 20%
